Results as given in ChEMBL document CHEMBL4304743, “Discovery of ( E)- N1-(3-Fluorophenyl)- N3-(3-(2-(pyridin-2-yl)vinyl)-1 H-indazol-6-yl)malonamide (CHMFL-KIT-033) as a Novel c-KIT T670I Mutant Selective Kinase Inhibitor for Gastrointestinal Stromal Tumors (GISTs)” (J Med Chem, 2019).
Activity calls are given as the source filed them. No cut-off for these calls is given here.

Experiments:
[1] = system: Mast/stem cell growth factor receptor Kit (Homo sapiens), P10721 [UNDEFINED MUTATION]; experiment: Inhibition of c-KIT 560 to 578 deletion/T670I double mutant in human GIST5R cells assessed as reduction in c-KIT autophosphorylation at Y719 residue at 0.1 uM to 3 uM after 1 hr by Western blot analysis; assay type: cell-based
Mast/stem cell growth factor receptor Kit (Homo sapiens), P10721 [UNDEFINED MUTATION], sequence (P10721 whole entry, looked up, stated change not applied, the tested form may be a part): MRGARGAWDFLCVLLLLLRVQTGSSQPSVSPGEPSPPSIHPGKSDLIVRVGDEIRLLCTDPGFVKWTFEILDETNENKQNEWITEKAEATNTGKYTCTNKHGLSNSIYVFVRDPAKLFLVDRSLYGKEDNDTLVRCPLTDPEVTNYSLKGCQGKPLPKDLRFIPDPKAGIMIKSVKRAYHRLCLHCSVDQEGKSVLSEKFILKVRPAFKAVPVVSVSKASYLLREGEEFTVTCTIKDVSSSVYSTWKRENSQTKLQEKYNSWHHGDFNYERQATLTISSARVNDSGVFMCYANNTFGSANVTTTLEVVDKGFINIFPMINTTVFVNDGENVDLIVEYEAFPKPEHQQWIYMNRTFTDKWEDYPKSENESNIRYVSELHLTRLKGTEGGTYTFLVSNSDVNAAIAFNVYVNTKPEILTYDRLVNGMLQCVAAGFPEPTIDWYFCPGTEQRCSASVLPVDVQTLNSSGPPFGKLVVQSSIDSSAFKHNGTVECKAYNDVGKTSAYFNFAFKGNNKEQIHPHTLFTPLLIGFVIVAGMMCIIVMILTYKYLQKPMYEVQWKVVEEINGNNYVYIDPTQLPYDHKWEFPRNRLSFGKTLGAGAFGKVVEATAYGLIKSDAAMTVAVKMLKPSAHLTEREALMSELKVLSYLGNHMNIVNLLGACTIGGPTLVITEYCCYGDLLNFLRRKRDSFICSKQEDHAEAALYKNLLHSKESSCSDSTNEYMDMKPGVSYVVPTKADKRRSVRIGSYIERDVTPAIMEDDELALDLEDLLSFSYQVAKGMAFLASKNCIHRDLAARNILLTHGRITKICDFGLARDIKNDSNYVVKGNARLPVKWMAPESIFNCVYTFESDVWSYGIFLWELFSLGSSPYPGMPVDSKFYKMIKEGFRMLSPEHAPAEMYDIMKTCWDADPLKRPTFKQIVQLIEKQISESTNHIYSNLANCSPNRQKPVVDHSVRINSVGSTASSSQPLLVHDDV
How it was run: (§1)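 Serial compound dilutions applied for 1 h to GIST-T1, GIST-T1-T670I (CRISPR/Cas9 T670I knock-in, clone confirmed by Sanger sequencing) or GIST-5R cells in DMEM with 10% FBS. Cells then lysed and phospho-proteins detected by standard Western blotting.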

[2] = Tmax in Sprague-Dawley rat at 1 mg/kg, iv measured after 2 to 720 mins by LC-tandem mass spectrometry analysis; assay type: ADME, organism-based; conditions: in vivo
How it was run: (§2)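 Male Sprague–Dawley rats (190-210 g), fasted 12 h, given 1 mg/kg i.v. or 10 mg/kg p.o. in DMSO/5% glucose water (1:9). Blood sampled at 2–720 min (i.v.) or 5–720 min (p.o.). Plasma proteins precipitated with methanol using caffeine internal standard, then LC-MS/MS. Noncompartmental analysis; F = AUC0-∞ ratio corrected for dose; triplicate ±SD.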

[3] = Antitumor activity against human GIST5R cells xenografted in nude mouse assessed as tumor weight at 100 mg/kg, po administered […] via gavage for 28 days (reference value: 0.59g); assay type: functional
How it was run: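 Female nu/nu mice (5 weeks old) given subcutaneous right-flank GIST-5R cells in Matrigel. Dosing began at tumors of 200-400 mm3; randomized, 4 mice per group. Daily oral dosing (QD) at 25, 50 or 100 mg/kg in 0.5% methylcellulose/0.4% Tween80, or vehicle alone, for 28 days. Body weight and tumor volume, (W²×L)/2, measured daily; mean±SEM.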

[4] = Cmax in Sprague-Dawley rat at 1 mg/kg, iv measured after 2 to 720 mins by LC-tandem mass spectrometry analysis; assay type: ADME, organism-based; parameters: dose 1 mg/kg, route intravenous; conditions: in vivo
How it was run: (§3)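 Male Sprague-Dawley rats (190-210 g), fasted 12 h, randomized into two groups: 1 mg/kg i.v. or 10 mg/kg p.o., both formulated in 10% DMSO/90% of 5% glucose water. Blood sampled at 2-720 min (i.v.) or 5-720 min (p.o.). Plasma protein-precipitated with methanol, caffeine internal standard, LC-MS/MS. Noncompartmental analysis; triplicate, ±SD.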

[5] = MRT (0 to infinity) in Sprague-Dawley rat at 10 mg/kg, po measured after 5 to 720 mins by LC-tandem mass spectrometry analysis; assay type: ADME, organism-based; conditions: in vivo; how it was run: as §2
[6] = Apparent clearance in Sprague-Dawley rat at 1 mg/kg, iv measured after 2 to 720 mins by LC-tandem mass spectrometry analysis; assay type: ADME, organism-based; conditions: in vivo, read-out: CL(app) (converted); how it was run: as §3
[7] = biological target: Platelet-derived growth factor receptor beta (Homo sapiens, UniProt P09619); experiment: Binding affinity to wild-type human partial length PDGFRB (V582 to Y1009 residues) expressed in bacterial expression system assessed as enzyme remaining activity at 1 uM by Kinomescan assay relative to control
Platelet-derived growth factor receptor beta, sequence (P09619 whole entry, the tested form may be a part): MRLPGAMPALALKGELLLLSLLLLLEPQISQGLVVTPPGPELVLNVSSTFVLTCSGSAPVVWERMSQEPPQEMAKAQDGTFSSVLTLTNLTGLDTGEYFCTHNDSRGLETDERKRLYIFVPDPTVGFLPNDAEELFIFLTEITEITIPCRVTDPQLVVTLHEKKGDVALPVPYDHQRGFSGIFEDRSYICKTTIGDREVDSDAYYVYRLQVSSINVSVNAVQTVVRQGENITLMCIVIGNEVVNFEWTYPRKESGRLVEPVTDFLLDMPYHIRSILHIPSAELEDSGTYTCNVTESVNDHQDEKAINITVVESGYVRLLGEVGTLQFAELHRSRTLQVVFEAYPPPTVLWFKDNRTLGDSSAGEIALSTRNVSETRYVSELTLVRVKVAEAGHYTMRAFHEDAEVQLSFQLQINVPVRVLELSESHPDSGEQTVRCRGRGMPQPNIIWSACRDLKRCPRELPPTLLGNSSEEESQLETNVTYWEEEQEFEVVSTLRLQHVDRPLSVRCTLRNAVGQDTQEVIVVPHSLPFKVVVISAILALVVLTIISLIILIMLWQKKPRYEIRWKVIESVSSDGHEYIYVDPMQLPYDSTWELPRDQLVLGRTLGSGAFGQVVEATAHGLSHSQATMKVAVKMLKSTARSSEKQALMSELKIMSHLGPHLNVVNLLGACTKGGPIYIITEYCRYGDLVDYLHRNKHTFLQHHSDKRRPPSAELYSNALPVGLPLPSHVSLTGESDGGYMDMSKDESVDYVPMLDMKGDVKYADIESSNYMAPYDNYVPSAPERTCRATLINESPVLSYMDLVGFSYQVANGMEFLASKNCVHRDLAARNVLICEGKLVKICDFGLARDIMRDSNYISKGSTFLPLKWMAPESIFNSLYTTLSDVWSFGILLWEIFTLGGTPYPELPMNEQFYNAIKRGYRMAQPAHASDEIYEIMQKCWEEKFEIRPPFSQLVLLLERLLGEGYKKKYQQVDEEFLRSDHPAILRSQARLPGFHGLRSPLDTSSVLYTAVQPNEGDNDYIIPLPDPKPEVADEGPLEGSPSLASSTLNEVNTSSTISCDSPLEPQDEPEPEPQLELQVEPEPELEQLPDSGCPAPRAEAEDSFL
How it was run: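 KINOMEscan competition binding panel of 468 kinases and mutants, compound at 1 μM; binding reported as percent of control.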

[8] = system: Mast/stem cell growth factor receptor Kit (Homo sapiens), P10721 [UNDEFINED MUTATION]; experiment: Inhibition of c-KIT 560 to 578 deletion mutant in human GISTT1 cells assessed as reduction in c-KIT autophosphorylation at Y823 residue at 0.1 uM to 3 uM after 1 hr by Western blot analysis; assay type: cell-based; how it was run: as §1
[9] = system: Mast/stem cell growth factor receptor Kit (Homo sapiens), P10721 [L576P]; experiment: Inhibition of TEL fused c-KIT L576P mutant (unknown origin) transfected in mouse BAF3 cells assessed as growth inhibition after 72 hrs by CCK8 assay; assay type: cell-based
Mast/stem cell growth factor receptor Kit (Homo sapiens), P10721 [L576P], sequence (P10721 whole entry L576P, the tested form may be a part): as the sequence (P10721 whole entry, looked up, stated change not applied, the tested form may be a part) above, with L576P counted along it
How it was run: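 Tel-c-KIT-transformed BaF3 lines (IL-3 independent) kept in RPMI 1640 with 10% FBS, 2% L-glutamine and pen/strep. Cells at 1.5 to 5 × 10^4 cells/mL mixed with graded compound and incubated 72 h at 37 °C, 5% CO2. Viability by CCK-8 absorbance at 450 nm, normalized to DMSO. GI50 from dose–response fit.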

[10] = biological target: Mast/stem cell growth factor receptor Kit (Homo sapiens, UniProt P10721); experiment: Inhibition of wild type c-KIT phosphorylation at Y719 residue in human COLO320DM cells after 2 hrs by Western blot analysis; assay type: cell-based
Mast/stem cell growth factor receptor Kit, sequence (P10721 whole entry): as the sequence (P10721 whole entry, looked up, stated change not applied, the tested form may be a part) above

GISTT1 = experiment: Induction of apoptosis in human GISTT1 cells harboring c-KIT 560 to 578 deletion mutant assessed as increase in cleaved PARP level after 24 hrs by Western blot analysis; assay type: functional, cell-based
How it was run: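 GIST cells grown in DMEM with 10% FBS, treated 24 h with serially diluted compound; apoptosis read by Western blot for PARP, with GAPDH as loading control.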

[11] = system: Mast/stem cell growth factor receptor Kit (Homo sapiens), P10721 [UNDEFINED MUTATION]; experiment: Inhibition of c-KIT 560 to 578 deletion/T670I double mutant in human GIST5R cells assessed as reduction in S6 phosphorylation at S235/S236 residue at 0.1 uM to 3 uM after 1 hr by Western blot analysis; assay type: cell-based; how it was run: as §1
[12] = system: Mast/stem cell growth factor receptor Kit (Homo sapiens), P10721 [UNDEFINED MUTATION]; experiment: Inhibition of c-KIT 560 to 578 deletion mutant in human GISTT1 cells assessed as reduction in ERK phosphorylation at T202/Y204 residue at 0.1 uM to 3 uM after 1 hr by Western blot analysis; assay type: cell-based; how it was run: as §1
[13] = MRT (0 to infinity) in mouse at 10 mg/kg, po measured after 5 to 720 mins by LC-tandem mass spectrometry analysis; assay type: ADME, organism-based; conditions: in vivo
[14] = system: Mast/stem cell growth factor receptor Kit (Homo sapiens), P10721 [UNDEFINED MUTATION]; experiment: Inhibition of c-KIT 560 to 578 deletion/T670I double mutant in human GIST5R cells assessed as reduction in AKT phosphorylation at S473 residue at 0.1 uM to 3 uM after 1 hr by Western blot analysis; assay type: cell-based; how it was run: as §1
[15] = system: Mast/stem cell growth factor receptor Kit (Homo sapiens), P10721 [L576P]; experiment: Binding affinity to human partial length c-KIT L576P mutant (Y545 to D952 residues) expressed in bacterial expression system assessed as enzyme remaining activity at 1 uM by Kinomescan method relative to control
How it was run: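 KINOMEscan binding profile (DiscoverX) run at 1 μM against a panel of 468 kinases and mutants. Read-out is percent of control (%Ctrl) remaining bound.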

[16] = Apparent volume of distribution in Sprague-Dawley rat at 1 mg/kg, iv measured after 2 to 720 mins by LC-tandem mass spectrometry analysis; assay type: ADME, organism-based; conditions: in vivo, read-out: Vz; how it was run: as §3
[17] = Tmax in mouse at 10 mg/kg, po measured after 5 to 720 mins by LC-tandem mass spectrometry analysis; assay type: ADME, organism-based; conditions: in vivo
[18] = system: Mast/stem cell growth factor receptor Kit (Homo sapiens), P10721 [UNDEFINED MUTATION]; experiment: Inhibition of c-KIT 560 to 578 deletion/T670I double mutant in human GISTT1 cells assessed as reduction in AKT phosphorylation at S473 residue at 0.1 uM to 3 uM after 1 hr by Western blot analysis; assay type: cell-based; how it was run: as §1
[19] = system: Mast/stem cell growth factor receptor Kit (Homo sapiens), P10721 [UNDEFINED MUTATION]; experiment: Inhibition of c-KIT 560 to 578 deletion mutant in human GISTT1 cells assessed as reduction in STAT3 phosphorylation at 0.1 uM to 3 uM after 1 hr by Western blot analysis; assay type: cell-based; how it was run: as §1

What does the source list for `O=C(CC(=O)Nc1ccc2c(/C=C/c3ccccn3)n[nH]c2c1)Nc1cccc(F)c1`?
inhibition [1]: Active; Tmax [2]: 1.02 min; Activity [3]: 0.1 g; Cmax [4]: 378 ng/mL; MRT inf [5]: 5.4 h; clearance [6]: 55 mL/min/kg; Activity [7]: 0%; inhibition [8]: Active; GI50 [9]: 0.157 µM; EC50 [10]: 1.43 µM; Activity (GISTT1): Dose-dependent effect; inhibition [11]: Active; inhibition [12]: Active; MRT inf [13]: 2.2 h; inhibition [14]: Active; Activity [15]: < 1%; Vd [16]: 49.3 L/kg; Tmax [17]: 0.5 h; inhibition [18]: Active; inhibition [19]: inactive
